Measurements gathered from unrelated publications.
Compare with care: the assays were run in different laboratories.
SLC6A2: Sodium-dependent noradrenaline transporter (SLC6A2, Homo sapiens, UniProt P23975)
TPR: Trypanothione reductase (TPR, Trypanosoma cruzi, UniProt P28593)
Dual specificity calcium/calmodulin-dependent 3',5'-cyclic nucleotide phosphodiesterase 1B: Dual specificity calcium/calmodulin-dependent 3',5'-cyclic nucleotide phosphodiesterase 1B (Homo sapiens, UniProt Q01064)
NPSR1: Neuropeptide S receptor (NPSR1, Homo sapiens, UniProt Q6W5P4)
GRM3: Metabotropic glutamate receptor 3 (GRM3, Homo sapiens, UniProt Q14832)
Aldo-keto reductase family 1 member A1: Aldo-keto reductase family 1 member A1 (Rattus norvegicus, UniProt P51635)
PTPN12: Tyrosine-protein phosphatase non-receptor type 12 (PTPN12, Homo sapiens, UniProt Q05209)

For `Clc1ccc(C(c2ccccc2)c2nnnn2CCCCN2CCN(CC=Cc3ccccc3)CC2)cc1` (centres unmarked), the IC50 was 0.985 µM (SLC6A2; transporter uptake; inhibitor).
`N=c1n(CCN2CCCCC2)c2ccccc2n1CC(O)c1ccc(Cl)c(Cl)c1` (centres unmarked) gave an IC50 of ≤ 10 µM (TPR; enzyme activity; inhibitor).
For `Clc1ccc(C(c2ccccc2)c2nnnn2CCCCN2CCC(CCCc3ccccc3)CC2)cc1` (centres unmarked), the IC50 was 0.232 µM (SLC6A2; transporter uptake; inhibitor).
`Cc1ccc(C(O)Cn2c(=N)n(CCN3CCCCC3)c3ccccc32)cc1` (centres unmarked) has an IC50 of ≤ 10 µM (TPR; enzyme activity; inhibitor).
`O=S(=O)(Nc1nc2cc(Cl)ccc2o1)c1cc(Cl)ccc1Cl` has an IC50 of 4.58 µM (Fructose-1,6-bisphosphatase 1 (Mus musculus, UniProt Q9QXD6); enzyme activity; inhibitor).
The IC50 of `COc1cc(/C=C2\SC(=O)NC2=O)cc(F)c1OCCNc1nc2c(cnn2C2CCCC2)c(=O)[nH]1` is reported as 0.0151 µM (Dual specificity calcium/calmodulin-dependent 3',5'-cyclic nucleotide phosphodiesterase 1B; enzyme activity; inhibitor).
With `O=C(Nc1ccn(Cc2ccc(O)cc2C(F)(F)F)n1)c1c(F)cccc1F` the IC50 was > 10 µM (Short transient receptor potential channel 3 (TRPC3, Homo sapiens, UniProt Q13507); ion current; inhibitor).
The IC50 of `CN1c2c(nc(N)[nH]c2=O)NC[C@@H]1CNc1ccc(C(=O)N[C@@H](CCC(=O)O)C(=O)O)cc1` is reported as 0.196 µM (Folate receptor beta (FOLR2, Homo sapiens, UniProt P14207); cell-free assay; ELISA).
For `CC(=O)N[C@@H](Cc1c[nH]c2ccccc12)C(=O)N[C@@H](CCC(=O)C=[N+]=[N-])C(=O)OC(C)C`, the IC50 was > 1000 µM (Glutaminase kidney isoform, mitochondrial (GLS, Homo sapiens, UniProt O94925); enzyme activity; inhibitor; radiometric).
The IC50 of `ClCCOC1c2ccccc2CCc2ccccc21` is reported as 29.7 µM (TPR; enzyme activity; inhibitor; absorbance).
`NC(=O)c1cccc(-c2cccc(OC(=O)NC3CCCCC3)c2)c1` gave an IC50 of 0.072 µM (Cocaine esterase (CES2, Homo sapiens, UniProt O00748); enzyme activity; inhibitor).
For `Clc1ccc(C(c2ccccc2)c2nnnn2CCCCN2CCN(CCCc3ccccc3)CC2)cc1` (centres unmarked), the IC50 was 0.745 µM (SLC6A2; transporter uptake; inhibitor).
`COc1cccc(C2c3c(ncn(-c4ccncc4)c3=N)Oc3ccc4ccccc4c32)c1` (centres unmarked) has an IC50 of 19.4 µM (NPSR1; cAMP; antagonist; TR-FRET).
The IC50 of `Clc1ccc2c(c1)N(CCCN1CCN(CCCc3ccccc3)CC1)c1ccccc1S2` is reported as 0.75 µM (TPR; enzyme activity; inhibitor; absorbance).
The IC50 of `N=c1c2c(ncn1-c1ccccc1)Oc1ccc3ccccc3c1C2c1ccc2c(c1)OCCO2` (centres unmarked) is reported as 3.07 µM (NPSR1; cAMP; antagonist; TR-FRET).
With `Nc1c(Cl)cccc1C(=O)Nc1ccccc1C(=O)O` the IC50 was 59.7 µM (srtA (Staphylococcus aureus, UniProt Q2FV99); enzyme activity; inhibitor).
With `COc1ccc(-c2cc(C(N)=O)ncc2OCc2ccncc2)c(F)c1` the IC50 was > 10 µM (GRM3; ion flux; antagonist).
With `COc1ccc2nc(/N=C3/NC(=O)C(=Cc4ccc(O)cc4)S3)sc2c1` the IC50 was 1.24 µM (Aldo-keto reductase family 1 member A1; enzyme activity; inhibitor; absorbance; pH 7.2).
The IC50 of `CCN(CC)CCn1c(=N)n(CCOc2ccccc2)c2ccccc21` is reported as ≤ 10 µM (TPR; enzyme activity; inhibitor).
`COc1cccc(C2c3c(ncn(-c4cccc(C#N)c4)c3=N)Oc3ccc4ccccc4c32)c1` (centres unmarked) has an IC50 of 19.4 µM (NPSR1; cAMP; antagonist; TR-FRET).
The IC50 of `NCCCc1ccccc1` is reported as > 100 µM (TPR; enzyme activity; inhibitor; absorbance).
The IC50 of `COc1cccc(C2c3c(ncn(-c4ccccc4-c4ccccc4)c3=N)Oc3ccc4ccccc4c32)c1` (centres unmarked) is reported as 38.7 µM (NPSR1; cAMP; antagonist; TR-FRET).
`c1ccc(CCC2CCN(CCCn3nnnc3C(c3ccccc3)c3ccccc3)CC2)cc1` gave an IC50 of 0.41 µM (SLC6A2; transporter uptake; inhibitor).
`CO/N=C(\C(=O)N[C@@H]1C(=O)N2C(C(=O)O)=C(COC(C)=O)CS[C@H]12)c1csc(N)n1` has an IC50 of 70 µM (PTPN12; enzyme activity; inhibitor; fluorescence).
With `COc1cccc(C2c3c(ncn(-c4cccc(C)c4)c3=N)Oc3ccc4ccccc4c32)c1` (centres unmarked) the IC50 was 12.2 µM (NPSR1; cAMP; antagonist; TR-FRET).
With `COc1ccc2nc(/N=C3/NC(=O)C(=Cc4cc(I)c(O)c(OC)c4)S3)sc2c1` the IC50 was > 50 µM (Aldo-keto reductase family 1 member A1; enzyme activity; inhibitor; absorbance; pH 7.2).
With `COc1cccc(C2c3c(ncn(-c4ccccc4C)c3=N)Oc3ccc4ccccc4c32)c1` (centres unmarked) the IC50 was 9.72 µM (NPSR1; cAMP; antagonist; TR-FRET).
`COc1ccc(-c2cc(C(N)=O)ncc2OCc2cn(C)cn2)c(F)c1` has an IC50 of > 10 µM (GRM3; ion flux; antagonist).
`Cc1cnc(-c2ccc(-c3ccc(NC(=O)Nc4c(F)cc(F)cc4F)cc3F)c3c2C(=O)NC3)[nH]1` has an IC50 of 0.0433 µM (Serine/threonine-protein kinase 10 (STK10, Homo sapiens, UniProt O94804); enzyme activity; inhibitor).
`Cc1ccc(C(=O)Nc2ccc(S(=O)(=O)O)c3cc(S(=O)(=O)O)cc(S(=O)(=O)O)c23)cc1NC(=O)c1cccc(NC(=O)Nc2cccc(C(=O)Nc3cc(C(=O)Nc4ccc(S(=O)(=O)O)c5cc(S(=O)(=O)O)cc(S(=O)(=O)O)c45)ccc3C)c2)c1` has an IC50 of 27 µM (PTPN12; enzyme activity; inhibitor; fluorescence).
`COc1ccc(-c2cc(C(N)=O)ncc2OCc2ccnc(OC)c2)c(F)c1` gave an IC50 of > 10 µM (GRM3; ion flux; antagonist).
The IC50 of `COc1ccccc1C1c2c(ncn(-c3ccccc3)c2=N)Oc2ccc3ccccc3c21` (centres unmarked) is reported as 5.52 µM (NPSR1; calcium signal; antagonist).
The IC50 of `O=C(Oc1cc(O)cc2c1C[C@@H](OC(=O)c1cc(O)c(O)c(O)c1)[C@@H](c1cc(O)c(O)c(O)c1)O2)c1cc(O)c(O)c(O)c1` is reported as 0.02 µM (PTPN12; enzyme activity; inhibitor; fluorescence).
`ClCCOC(c1ccccc1)c1ccccc1` gave an IC50 of 82.9 µM (TPR; enzyme activity; inhibitor; absorbance).
For `COc1ccc(C2=NN(C3CCCCCC3)C(=O)[C@@H]3CC=CC[C@H]23)cc1-c1ccc(C(N)=O)cc1` (relative stereo), the IC50 was > 10 µM (Dual specificity calcium/calmodulin-dependent 3',5'-cyclic nucleotide phosphodiesterase 1B; enzyme activity; inhibitor).
The IC50 of `O=C1c2ccccc2-c2cccc3cccc1c23` is reported as > 150 µM (PTPN12; enzyme activity; inhibitor; fluorescence).
The IC50 of `COc1cccc(C2c3c(ncn(-c4ccccc4OC)c3=N)Oc3ccc4ccccc4c32)c1` (centres unmarked) is reported as 1.1 µM (NPSR1; calcium signal; antagonist).
The IC50 of `Cn1ccc(COc2cnc(C(N)=O)cc2-c2ccc(F)cc2)n1` is reported as > 10 µM (GRM3; ion flux; antagonist).
